Consider 167 variants from the RNAGym collection of RNA variant scans (doi:10.1126/science.aae0568).

This sample holds only a part of the variants without activity.

B1: tRNA (parent)
chain: GUUCCGUUGGCGUAAUGGUAACGCGUCUCCCUCCUAAGGAGAAGACUGCGGGUUCGAGUCCCGUACGGAACG

The variants in this data set derive from B1. Description: yeast fitness relative to wild type (ratio to wild type); higher = fitter; tRNA-Arg(CCU), competitive growth, 37 C, YPD. In short, it runs like this:
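Start and end populations of a pooled competition were compared by 100-nucleotide paired-end sequencing of gene amplicons. The Saccharomyces cerevisiae strains carried tRNA-Arg(CCU) gene variants at the native genomic locus, synthesised with a 3% per-site mutation rate at 69 sites, and competed in YPD at 37°C for 24 hours in six parallel replicates. Darwinian fitness relative to wild type was based on the change in genotype frequencies. Genotypes required ≥ 100 starting reads, and estimates < 0.5 were set to 0.5.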
Consider U32A U59G, for which the yeast fitness worked out at 0.831. For U32C A43G A70G, the yeast fitness came out at 0.708.

As for G18A C24G, the yeast fitness was determined as 0.666. A21G C34G C66U: the yeast fitness was at most 0.5.

On to U3G C22A C24U U35G A45U, for which the yeast fitness was at most 0.5.

As for C46G C49U G67U, the yeast fitness was determined as 0.671.

Take C4A C5G C24G C29U: the yeast fitness was at most 0.5. In the case of U19G A20U G67A, the yeast fitness stood at 0.743. On to C11G C49U C61A A70G, for which the yeast fitness is at most 0.5.

As to C11G G17A C30G U59G, the yeast fitness is at most 0.5. Then G12C U26A C33A C34G A69C, with at most 0.5. Then U16G A42G A69C A70G, with at most 0.5; and G25C C60A G67C, with at most 0.5.

Turning to U2C A36C G38C C55U C62A, the yeast fitness is at most 0.5. For the variant C24A C27A A42G A69U, the yeast fitness was at most 0.5.

As to U19A C27U C49U C55U, the yeast fitness is 0.525. For the variant C5A A14G C24A G63A A69U, the yeast fitness is at most 0.5. Then C34A A37G A57U, with 0.616; and G17A C31U C49G, with at most 0.5.

In the case of U26C C30U C60A, the yeast fitness was at most 0.5. Then U13A C61A G68A, with at most 0.5; and C5G C11A A14G G25C C29G C60U, with at most 0.5.

C4G A14U: the yeast fitness is 0.78. Regarding U8C A45C A65C, the yeast fitness was at most 0.5.

For C49U G68C A69U, the yeast fitness turned out to be 0.569.

C4A G23A: the yeast fitness worked out at 0.89.

C5G C61G: the yeast fitness turned out to be 0.63.

As to C4G C5G A14U C49G A57U G63A G67A, the yeast fitness came out at 0.631. C4A C33G G41C G56C G58A G63C A65U: the yeast fitness was at most 0.5.

On to C24G C60U, for which the yeast fitness worked out at 0.61. Regarding G39U C66U, the yeast fitness is 0.854. Then A20C C46U, with 1.13; and A36G G52A C62G, with at most 0.5. Take G10C C49U A69C: the yeast fitness came to 0.575.

As to C24G C31G C33A G50C C55G A57U C62U, the yeast fitness is at most 0.5. Consider C31U U47G G58C C62U, for which the yeast fitness worked out at 0.552. On to A36U G50U A57U, for which the yeast fitness was found to be 0.616. As for A65C A70U, the figure is 1.06; as for A43C G52C, 0.74; as for G51A U59A G67C, at most 0.5. As for U2C A45G G68A, the figure is at most 0.5.

With C5A A45G, the yeast fitness is 0.937. As for G56A U59G, the figure is 0.762; as for G23C U59A, 0.704. Turning to C5G C22U U26C, the yeast fitness is at most 0.5. Consider C4A C31U A42U, for which the yeast fitness stood at 0.618.

For C46G G63C C66A, the yeast fitness is at most 0.5. In the case of G6A C11U A70C, the yeast fitness was found to be 0.578.

For G6A C11A C24G A42U, the yeast fitness was at most 0.5. Regarding G12C A20U A36G C46A U54A G67C, the yeast fitness was at most 0.5. For the variant A21G A45G A65C, the yeast fitness amounted to 0.977.

In the case of U16A C55U C61G A65G, the yeast fitness was at most 0.5. As for G9C U13A G25A A65U, the yeast fitness is at most 0.5. As for G12A A14U C66A, the yeast fitness was at most 0.5. As for G10A C30A C55A G58A, the figure is at most 0.5. For the variant U32C A42U C62G, the yeast fitness is 0.578. As for U26A, the yeast fitness turned out to be 0.996. As for U13C C29A C33G U35C G51A, the figure is 0.503; as for U2G A65G, 1.11; as for A21U C22U U32A G39A G51A A65U, at most 0.5. As for C24A U28C U64C C66U, the yeast fitness was at most 0.5.

Turning to U32C C62G, the yeast fitness came out at 0.796. For C22U G41A A65C, the yeast fitness was at most 0.5. C5A C24U C62A A69C: the yeast fitness was at most 0.5. For U3A G18A, the yeast fitness came to 0.661. In the case of C30U U54C A57C A70C, the yeast fitness was at most 0.5. For U3A U19C C22G A45U, the yeast fitness is at most 0.5. As to U35C A36C A40U C61G A69C A70C, the yeast fitness is at most 0.5.

For the variant C55U C62G C66A, the yeast fitness amounted to 0.53.

As to G17C G18C C22A G41C A42U U64C, the yeast fitness was at most 0.5. As to G39A A69U, the yeast fitness is 1.03. On to A20G U26A A45C, for which the yeast fitness was 0.519.

In the case of A21C U28A G38A U59C G67A, the yeast fitness is at most 0.5. C29A U35C G67A: the yeast fitness is at most 0.5.

Consider A15U C33G G50A, for which the yeast fitness was 0.625. As for U8A C22G G25A C27A C33U C49G A65C, the yeast fitness is 0.608.

As for U8A A65U, the yeast fitness is 0.708. For the variant U28C C29G C33A G68C, the yeast fitness is at most 0.5. With C11G C46A A65G, the yeast fitness was at most 0.5. Then C33A C34G A57U, with at most 0.5; and A21G G41C, with 0.997; and C4G U32G, with 0.628.

On to G6A C30A C31U A45C C55G, for which the yeast fitness is at most 0.5. Then G58A G68U, with 0.835. Consider C4U C24G G58C, for which the yeast fitness is at most 0.5. Regarding A20C A69G, the yeast fitness was 1.01. Consider U26C C29G A65G C66G G68C, for which the yeast fitness is at most 0.5. Consider G23A U26G C61U A69C, for which the yeast fitness turned out to be 0.793. Consider G6A C24U A45C C61G, for which the yeast fitness was at most 0.5.

For C5G A36G, the yeast fitness amounted to 1.01. For C11G A21C U26A C34U, the yeast fitness was at most 0.5. As for C4G C27A C31U, the yeast fitness was at most 0.5.

In the case of U7A C11G U28G U32A G38C, the yeast fitness is at most 0.5. With A42C U64C, the yeast fitness is 0.882.

Turning to C11G U32A A36G C46U, the yeast fitness worked out at 0.592. As to C33G G41C A43C G67C, the yeast fitness was at most 0.5. As for G23C C62U, the figure is 0.743. For A14G C34G, the yeast fitness stood at 0.608. With C27U G51C U59C G63A, the yeast fitness is at most 0.5. G41A C61G: the yeast fitness amounted to 0.685.

Take U3C C5G C30G A36C: the yeast fitness is at most 0.5. In the case of U8A U32A G52A G56C, the yeast fitness was at most 0.5. Regarding U7G A57G G68U, the yeast fitness is at most 0.5. For the variant G18A C27U C34G G48C C49U, the yeast fitness is at most 0.5. Consider G41C A43G U54A, for which the yeast fitness was 0.564. Then A14U A15U C49A G51C U59A, with at most 0.5.

As for U2G G68U, the yeast fitness worked out at 0.835.

For the variant C4G G6C C30A, the yeast fitness is at most 0.5. C5A U7C: the yeast fitness turned out to be 0.655.

C5G A15U C29G U59G: the yeast fitness is at most 0.5. For the variant U7A A37G A40G A43G G52C U59G C66U A69U, the yeast fitness is at most 0.5.

Consider A20G G25C C49A, for which the yeast fitness is at most 0.5.

For U7C A14G G17A, the yeast fitness was found to be 0.531. Turning to U8C C30U A57G, the yeast fitness worked out at 0.533. For C11U A20G C34G A40C G51C, the yeast fitness was at most 0.5.

Regarding A36U C46G, the yeast fitness amounted to 0.655. As for C4G C5G A20G A21U C34G C46A C61A, the yeast fitness is at most 0.5. Then G38C C46A U59C, with at most 0.5; and C4U A21G G52A, with at most 0.5; and G6A C49U A65U, with 0.667.

With C4A A14C G38A U59G, the yeast fitness is at most 0.5. As for C4U G25C G67A, the figure is 0.719. Regarding C29G U32C C34U G56A, the yeast fitness is 0.667. C11A A36G A43C: the yeast fitness came out at 0.58. Consider C22U C29G A42G, for which the yeast fitness amounted to 0.697. As for C24U A40U, the figure is 0.78; as for U54G C61G C62U A65U, at most 0.5. C29A G68C: the yeast fitness is 0.621. With C4A G18C C61U, the yeast fitness is at most 0.5. As for U3A C49A U53G A57U, the yeast fitness came to 0.798. As for U16A C31A C33G G38A, the figure is at most 0.5; as for C22G A69U, 0.903. With G9A C11G C22U A40G, the yeast fitness is at most 0.5. As for U32G A42G, the figure is 0.56; as for C11U A20U C29G U47G G63A A70U, at most 0.5; as for G25A A43U, 0.842. Then C22G U47G A65C, with at most 0.5; and A14C A21C C24U A36U A43U G56A G58C C66A, with at most 0.5; and C11U C46U G52C U59C C66U, with at most 0.5. Turning to A15G U26A C60U A70C, the yeast fitness was 0.52. Then A21C C27U G68U, with 0.633; and C11G U16A C30A A69C, with at most 0.5; and U3C U54A C62U, with at most 0.5.

For G9A C11G U13G G23C C34U U59C C66U, the yeast fitness stood at 0.574.

U16A G18C A20G C22U G58C C61A: the yeast fitness was at most 0.5.

Turning to C5U G38C C46U C60U, the yeast fitness is at most 0.5.

With G68C, the yeast fitness was 0.968. As to U19C C30G C33G U53A, the yeast fitness is at most 0.5.

Regarding A14G A42C, the yeast fitness was determined as 0.762. In the case of A40G C66A, the yeast fitness turned out to be 0.694. Consider U19C C24U C55U A57C, for which the yeast fitness was at most 0.5.

Take C5G A20G C22G C29G: the yeast fitness was at most 0.5.

Consider C11G U26C C49G, for which the yeast fitness is at most 0.5.

As to G9C A42U U54C, the yeast fitness is at most 0.5.

For the variant A15G A45G, the yeast fitness is 0.853.

With C31G A45U C55U C62U, the yeast fitness came to 0.564. As for C4A G23A C29U C34G G38C, the yeast fitness was at most 0.5. In the case of G17A C22G C31G C33G, the yeast fitness is at most 0.5.

With U7G C29U A36U, the yeast fitness was at most 0.5. Consider C22G G23C A42U, for which the yeast fitness was 0.573. For G6A C46G, the yeast fitness came to 0.937. Turning to G10A C11U, the yeast fitness came to 0.777. Consider U3C U8C A57C, for which the yeast fitness was at most 0.5. For the variant U32C A65U G68U, the yeast fitness is 0.622. Regarding C4U G18A G23C C24G C46G C66G, the yeast fitness is at most 0.5. As to G12A U16C, the yeast fitness is 0.981.

Regarding A14G C27A U54G G68C, the yeast fitness was at most 0.5.
